{
  "source": "paper PMC11892687",
  "about": "(Bioorganic & medicinal chemistry letters, 2017)",
  "key": {"HCT116 cells": {"tested_on": "HCT116 cells", "assay": "FACS cell cycle analysis in HCT116 cells", "format": "cell-based, human", "settings": "48 h, 500 nM compound"}, "Jurkat cells": {"tested_on": "Jurkat cells", "assay": "Anti-proliferative activity in Jurkat cells", "format": "cell-based", "settings": "Homo sapiens, read-out: IC50 (cytotoxic, anti-proliferative activity)"}, "[1]": {"tested_on": "panel of 468 human wild-type and mutant kinases", "assay": "KINOMEscan kinase profiling, panel of 468 kinases", "format": "binding", "settings": "KINOMEscan at 1 μM compound concentration"}, "[2]": {"molecular_target": "T1, recombinant purified Aurora A protein (Homo sapiens, UniProt O14965)", "T1 sequence (O14965 1-403)": "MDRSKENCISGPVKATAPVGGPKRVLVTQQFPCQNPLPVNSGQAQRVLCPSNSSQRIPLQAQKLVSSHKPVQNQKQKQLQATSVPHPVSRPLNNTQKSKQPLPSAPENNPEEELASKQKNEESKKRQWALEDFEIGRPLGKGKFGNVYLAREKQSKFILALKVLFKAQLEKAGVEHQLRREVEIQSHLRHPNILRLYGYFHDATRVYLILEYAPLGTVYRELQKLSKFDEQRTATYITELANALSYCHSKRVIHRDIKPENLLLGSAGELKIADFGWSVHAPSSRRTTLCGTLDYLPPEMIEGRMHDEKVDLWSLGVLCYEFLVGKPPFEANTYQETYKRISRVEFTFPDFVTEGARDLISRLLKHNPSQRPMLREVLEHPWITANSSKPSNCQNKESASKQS", "assay": "LC-MS/MS covalent labeling of recombinant Aurora A", "format": "binding", "settings": "compound at 10 fold excess with recombinant purified Aurora A"}, "LRRK2": {"molecular_target": "LRRK2 (Homo sapiens, UniProt Q5S007)", "sequence (Q5S007 whole entry, species assumed)": "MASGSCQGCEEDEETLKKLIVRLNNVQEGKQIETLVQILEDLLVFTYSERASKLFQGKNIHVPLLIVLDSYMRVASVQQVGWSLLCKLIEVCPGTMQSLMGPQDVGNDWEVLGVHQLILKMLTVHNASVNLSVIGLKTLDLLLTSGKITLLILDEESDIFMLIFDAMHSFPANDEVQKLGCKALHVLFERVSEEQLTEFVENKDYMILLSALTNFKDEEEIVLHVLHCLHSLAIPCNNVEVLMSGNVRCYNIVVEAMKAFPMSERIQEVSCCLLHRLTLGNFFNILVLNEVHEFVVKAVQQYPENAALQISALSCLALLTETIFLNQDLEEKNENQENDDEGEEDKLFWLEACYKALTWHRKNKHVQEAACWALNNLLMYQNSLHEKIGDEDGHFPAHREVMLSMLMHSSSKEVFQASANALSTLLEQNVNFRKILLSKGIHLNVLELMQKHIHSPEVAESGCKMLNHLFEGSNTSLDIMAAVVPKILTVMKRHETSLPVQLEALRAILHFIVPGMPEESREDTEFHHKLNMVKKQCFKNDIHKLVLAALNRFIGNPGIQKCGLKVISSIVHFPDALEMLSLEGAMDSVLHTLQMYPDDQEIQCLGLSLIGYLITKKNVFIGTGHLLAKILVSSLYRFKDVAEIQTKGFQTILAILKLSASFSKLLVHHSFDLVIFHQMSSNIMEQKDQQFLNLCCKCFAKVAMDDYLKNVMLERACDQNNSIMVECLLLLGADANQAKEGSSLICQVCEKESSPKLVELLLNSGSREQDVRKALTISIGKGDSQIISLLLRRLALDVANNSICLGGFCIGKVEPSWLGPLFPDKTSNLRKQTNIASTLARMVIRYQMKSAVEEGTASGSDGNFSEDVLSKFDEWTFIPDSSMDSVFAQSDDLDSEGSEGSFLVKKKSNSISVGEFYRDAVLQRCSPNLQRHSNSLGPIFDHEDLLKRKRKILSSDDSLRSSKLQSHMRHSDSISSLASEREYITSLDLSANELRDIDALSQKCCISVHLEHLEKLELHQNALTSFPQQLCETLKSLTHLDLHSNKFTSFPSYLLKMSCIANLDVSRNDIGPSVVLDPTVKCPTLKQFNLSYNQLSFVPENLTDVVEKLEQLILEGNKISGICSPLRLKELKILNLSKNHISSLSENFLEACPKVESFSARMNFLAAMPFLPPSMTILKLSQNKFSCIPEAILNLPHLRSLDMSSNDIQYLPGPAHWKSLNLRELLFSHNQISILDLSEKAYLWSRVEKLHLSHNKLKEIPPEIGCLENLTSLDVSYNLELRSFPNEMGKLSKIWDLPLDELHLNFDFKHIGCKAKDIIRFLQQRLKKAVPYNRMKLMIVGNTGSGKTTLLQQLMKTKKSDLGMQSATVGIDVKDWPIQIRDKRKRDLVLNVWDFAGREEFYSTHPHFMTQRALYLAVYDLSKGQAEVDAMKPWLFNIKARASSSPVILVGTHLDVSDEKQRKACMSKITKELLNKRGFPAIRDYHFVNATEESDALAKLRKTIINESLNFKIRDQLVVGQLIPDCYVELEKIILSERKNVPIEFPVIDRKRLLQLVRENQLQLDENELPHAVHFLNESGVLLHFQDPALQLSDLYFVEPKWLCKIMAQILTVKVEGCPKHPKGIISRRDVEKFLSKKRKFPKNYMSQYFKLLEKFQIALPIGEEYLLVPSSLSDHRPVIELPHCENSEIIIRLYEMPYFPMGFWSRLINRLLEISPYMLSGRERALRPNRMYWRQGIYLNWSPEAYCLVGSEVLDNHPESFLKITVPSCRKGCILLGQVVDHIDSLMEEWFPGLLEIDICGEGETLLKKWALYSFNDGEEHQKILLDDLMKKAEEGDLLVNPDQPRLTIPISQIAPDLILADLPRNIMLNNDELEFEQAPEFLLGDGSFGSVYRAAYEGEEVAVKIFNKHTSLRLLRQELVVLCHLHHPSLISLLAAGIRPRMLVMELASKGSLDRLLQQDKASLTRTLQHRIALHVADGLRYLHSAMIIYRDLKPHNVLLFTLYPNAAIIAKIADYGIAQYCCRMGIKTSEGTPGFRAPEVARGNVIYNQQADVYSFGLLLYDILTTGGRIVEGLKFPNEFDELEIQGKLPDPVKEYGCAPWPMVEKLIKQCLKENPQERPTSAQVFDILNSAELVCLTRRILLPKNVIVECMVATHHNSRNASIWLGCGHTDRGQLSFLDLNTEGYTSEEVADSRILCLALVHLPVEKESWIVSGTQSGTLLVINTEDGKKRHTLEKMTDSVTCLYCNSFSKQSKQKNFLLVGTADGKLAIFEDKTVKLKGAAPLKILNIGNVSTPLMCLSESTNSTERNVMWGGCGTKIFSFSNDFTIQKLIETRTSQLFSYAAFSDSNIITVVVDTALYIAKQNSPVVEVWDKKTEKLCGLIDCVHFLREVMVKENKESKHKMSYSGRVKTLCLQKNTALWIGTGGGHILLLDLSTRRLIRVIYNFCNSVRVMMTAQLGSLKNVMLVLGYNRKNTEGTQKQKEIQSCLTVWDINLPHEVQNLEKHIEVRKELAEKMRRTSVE", "assay": "Biochemical assay LRRK2"}, "HEK293": {"tested_on": "HEK293", "assay": "Cell Titer Glo cell viability assay HEK293", "format": "cell-based", "settings": "Homo sapiens, HEK293, 72 h, read-out: HEK293 IC50", "outline": "(§1)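 Cells from a human cancer line panel were treated with the test compound across a dose-response series.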"}, "PC3": {"tested_on": "PC3", "assay": "Cell Titer Glo cell viability assay PC3", "format": "cell-based", "settings": "Homo sapiens, PC-3, 72 h, read-out: PC3 IC50", "outline": "as §1"}, "BRD4": {"molecular_target": "BRD4 (Homo sapiens, UniProt O60885)", "assay": "Biochemical assay BRD4"}, "ABL1 Y253F": {"molecular_target": "ABL1 Y253F (Homo sapiens, UniProt P00519, Y253F)", "assay": "Biochemical kinase assay ABL1 Y253F"}, "HCT116": {"tested_on": "HCT116", "assay": "Cell Titer Glo cell viability assay HCT116", "format": "cell-based", "settings": "Homo sapiens, HCT-116, 72 h, read-out: HCT116 IC50", "outline": "as §1"}},
  "data": [
    {"smiles": "CCOC(=O)c1[nH]cc2c1NC1=C(C(=O)CCC1)[C@H]2c1cccc(Oc2nc3ccccc3[nH]2)c1", "note": "[SAR156497, reference compound]", "values": [
      {"measurement": "effect on cell cycle (FACS)", "setting": "HCT116 cells", "value": "failed cytokinesis and accumulation of cells that contain 4N DNA (polyploidy)"}
    ]},
    {"smiles": "C=CC(=O)Nc1ccc(C(=O)Nc2ccc(Nc3ncc4c(n3)N(C)c3ccc(C)cc3C(=O)N4C)cc2)cc1", "note": "[compound 1]", "values": [
      {"measurement": "IC50", "setting": "Jurkat cells", "value": 370, "unit": "nM"},
      {"measurement": "kinome-wide selectivity", "setting": "[1]", "value": "exclusively on-target activity"},
      {"measurement": "labeling of Aurora A by LC-MS/MS", "setting": "[2]", "value": "no labeling"},
      {"measurement": "activity against LRRK2", "setting": "LRRK2", "value": "inactive"},
      {"measurement": "IC50", "setting": "HEK293", "value": "250 ± 48", "unit": "nM"},
      {"measurement": "IC50", "setting": "PC3", "value": "990 ± 1500", "unit": "nM"},
      {"measurement": "effect on cell cycle (FACS)", "setting": "HCT116 cells", "value": "failed cytokinesis and accumulation of cells that contain 4N DNA (polyploidy)"},
      {"measurement": "activity against BRD4", "setting": "BRD4", "value": "inactive"}
    ]},
    {"smiles": "CCC(=O)Nc1ccc(C(=O)Nc2ccc(Nc3ncc4c(n3)N(C)c3ccc(C)cc3C(=O)N4C)cc2)cc1", "note": "[compound 2]", "values": [
      {"measurement": "IC50", "setting": "ABL1 Y253F", "value": "> 10000", "unit": "nM"},
      {"measurement": "IC50", "setting": "HCT116", "value": "~100", "unit": "nM"},
      {"measurement": "activity against LRRK2", "setting": "LRRK2", "value": "inactive"},
      {"measurement": "IC50", "setting": "HEK293", "value": "~100", "unit": "nM"},
      {"measurement": "IC50", "setting": "PC3", "value": "~100", "unit": "nM"},
      {"measurement": "activity against BRD4", "setting": "BRD4", "value": "inactive"}
    ]}
  ]
}
